From ChEMBL document CHEMBL1148762, “Lysosome and HER3 (ErbB3) selective anticancer agent kahalalide F: semisynthetic modifications and antifungal lead-exploration studies” (J Med Chem, 2007)
pIC50: −log10 of the molar value. In brackets after ≈: the same amount, converted by molar mass. Activity calls are given as the source filed them. No cut-off for these calls is given here.

Experiments:
Fusarium solani [1] = assay: Antimicrobial activity against Fusarium solani at 0.3 uM after 72 hrs by microtiter assay; format: functional
Procedure, shortened: (§1)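 96-well microdilution broth assay with conidia (3 × 10^5 conidia/mL, harvested from 7-day PDA cultures and filtered) against F. oxysporum, F. proliferatum and F. solani at 0.3, 3 and 30 µM. Plates were held at 24 ± 1 °C under a 12 h photoperiod. Growth was read at 620 nm at 24, 48 and 72 h and reported as percent inhibition from mean absorbance with standard error.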

Fusarium proliferatum [2] = assay: Antimicrobial activity against Fusarium proliferatum at 0.3 uM after 72 hrs by microtiter assay; format: functional; procedure, shortened: as §1
Fusarium solani [3] = assay: Antimicrobial activity against Fusarium solani at 30 uM after 72 hrs by microtiter assay; format: functional; procedure, shortened: as §1
Fusarium proliferatum [4] = assay: Antimicrobial activity against Fusarium proliferatum at 30 uM after 72 hrs by microtiter assay; format: functional; procedure, shortened: as §1
Fusarium solani [5] = assay: Antimicrobial activity against Fusarium solani at 3 uM after 72 hrs by microtiter assay; format: functional; procedure, shortened: as §1
Fusarium proliferatum [6] = assay: Antimicrobial activity against Fusarium proliferatum at 3 uM after 48 hrs by microtiter assay; format: functional; procedure, shortened: as §1
Fusarium solani [7] = assay: Antimicrobial activity against Fusarium solani at 30 uM after 48 hrs by microtiter assay; format: functional; procedure, shortened: as §1
Fusarium proliferatum [8] = assay: Antimicrobial activity against Fusarium proliferatum at 3 uM after 72 hrs by microtiter assay; format: functional; procedure, shortened: as §1
Fusarium proliferatum [9] = assay: Antimicrobial activity against Fusarium proliferatum at 0.3 uM after 48 hrs by microtiter assay; format: functional; procedure, shortened: as §1
Fusarium oxysporum [10] = assay: Antimicrobial activity against Fusarium oxysporum at 3 uM after 48 hrs by microtiter assay; format: functional; procedure, shortened: as §1
Fusarium solani [11] = assay: Fungistatic activity against Fusarium solani at 30 uM after 72 hrs by microtiter plate assay; format: functional, organism-based
Procedure, shortened: (§2)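 Conidia come from 7-day potato dextrose agar cultures, filtered and set photometrically (625 nm) to 3 × 10^5 conidia/mL. They are exposed to compound at 30 µM in 96-well microdilution broth at 24 ± 1 °C under a 12 h photoperiod. After 72 h, 20 µL per well is subcultured on drug-free potato dextrose agar at 28 °C for 3 days. No regrowth is scored fungicidal; regrowth is scored fungistatic.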

Fusarium solani [12] = assay: Antimicrobial activity against Fusarium solani at 0.3 uM after 48 hrs by microtiter assay; format: functional; procedure, shortened: as §1
Fusarium proliferatum [13] = assay: Fungistatic activity against Fusarium proliferatum at 30 uM after 72 hrs by microtiter plate assay; format: functional, organism-based; procedure, shortened: as §2
Fusarium proliferatum [14] = assay: Antimicrobial activity against Fusarium proliferatum at 30 uM after 48 hrs by microtiter assay; format: functional; procedure, shortened: as §1
Fusarium oxysporum [15] = assay: Antimicrobial activity against Fusarium oxysporum at 30 uM after 48 hrs by microtiter assay; format: functional; procedure, shortened: as §1
Fusarium solani [16] = assay: Antimicrobial activity against Fusarium solani at 3 uM after 48 hrs by microtiter assay; format: functional; procedure, shortened: as §1
Fusarium oxysporum [17] = assay: Antimicrobial activity against Fusarium oxysporum at 0.3 uM after 48 hrs by microtiter assay; format: functional; procedure, shortened: as §1
Fusarium oxysporum [18] = assay: Fungistatic activity against Fusarium oxysporum at 30 uM after 72 hrs by microtiter plate assay; format: functional, organism-based; procedure, shortened: as §2
Fusarium oxysporum [19] = assay: Antimicrobial activity against Fusarium oxysporum at 3 uM after 72 hrs by microtiter assay; format: functional; procedure, shortened: as §1
Fusarium oxysporum [20] = assay: Antimicrobial activity against Fusarium oxysporum at 30 uM after 72 hrs by microtiter assay; format: functional; procedure, shortened: as §1
Fusarium oxysporum [21] = assay: Antimicrobial activity against Fusarium oxysporum at 0.3 uM after 72 hrs by microtiter assay; format: functional; procedure, shortened: as §1
Fusarium solani [22] = assay: Fungicidal activity against Fusarium solani at 30 uM after 72 hrs by microtiter assay; format: functional, organism-based
Procedure, shortened: (§3)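 After 72 h of microtiter broth exposure at 30 µM, 20 µL from each well was plated onto compound-free potato dextrose agar and incubated 3 days at 28 °C. No regrowth was scored fungicidal; regrowth was scored fungistatic.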

Fusarium oxysporum [23] = assay: Fungicidal activity against Fusarium oxysporum at 30 uM after 72 hrs by microtiter plate assay; format: functional, organism-based; procedure, shortened: as §3
Fusarium proliferatum [24] = assay: Antifungal activity against Fusarium proliferatum at 20 ug/mL after 3 days by fluorescence assay; format: functional, organism-based
Procedure, shortened: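 Fusarium proliferatum conidia in potato dextrose broth in a tube with the coumarin (DEAC)-labelled probe at 20 µg/mL, held at 24 ± 1 °C. Hyphae and mycelia were viewed at 4, 8, 16, 24, 48 and 72 h by light and epifluorescence microscopy at 400× and 1000×. Conidia were first checked for autofluorescence.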

Fusarium proliferatum [25] = assay: Fungicidal activity against Fusarium proliferatum at 30 uM after 72 hrs by microtiter plate assay; format: functional, organism-based; procedure, shortened: as §3
Hs-578T = assay: Cytotoxicity against human HS578T cells; format: functional
Procedure, shortened: (§4)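 NCI Developmental Therapeutics Program cell panel. GI50 is the concentration that reduces growth of treated cells to half that of untreated controls. TGI is the concentration that completely halts growth.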

SK-OV-3 = assay: Cytotoxicity against human SK-OV3 cells; format: functional; procedure, shortened: as §4
Escherichia coli = assay: Antimicrobial activity against Escherichia coli; format: functional, organism-based
RPMI-8226 = assay: Cytotoxicity against human RPMI8226 cells; format: functional; procedure, shortened: as §4
ACHN = assay: Cytotoxicity against human ACHN cells; format: functional; procedure, shortened: as §4
NCI-H322M = assay: Cytotoxicity against human NCI-H322M cells; format: functional; procedure, shortened: as §4
HCT-15 = assay: Cytotoxicity against human HCT15 cells; format: functional; procedure, shortened: as §4
[26] = tested on: Mycobacterium tuberculosis; assay: Antibacterial activity against Mycobacterium tuberculosis H37Rv by micro plate alamar blue assay; format: functional
A549 = assay: Cytotoxicity against human A549 cells; format: functional; procedure, shortened: as §4
UACC-257 = assay: Cytotoxicity against human UACC257 cells; format: functional; procedure, shortened: as §4
HT-29 = assay: Cytotoxicity against human HT29 cells; format: functional; procedure, shortened: as §4
Cryptococcus neoformans = assay: Antimicrobial activity against Cryptococcus neoformans ATCC 90113; format: functional, organism-based
SNB-75 = assay: Cytotoxicity against human SNB75 cells; format: functional; procedure, shortened: as §4
HCC 2998 = assay: Cytotoxicity against human HCC2998 cells; format: functional; procedure, shortened: as §4
[27] = tested on: Mycobacterium tuberculosis; assay: Antibacterial activity against Mycobacterium tuberculosis H37Rv at 16 ug/mL by micro plate alamar blue assay; format: functional
Procedure, shortened: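 M. tuberculosis H37Rv ATCC 27294 grown in BACTEC 12B medium; microplate Alamar blue assay (MABA). Primary screen at a single concentration of 16 µg/mL, read as percent inhibition.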

Leishmania donovani = assay: Antiparasitic activity against Leishmania donovani; format: functional, organism-based
Aspergillus fumigatus = assay: Antimicrobial activity against Aspergillus fumigatus ATCC 90906; format: functional, organism-based
[28] = tested on: Mycobacterium intracellulare; assay: Antimicrobial activity against Mycobacterium intracellular ATCC 23068; format: functional, organism-based
Candida albicans = assay: Antimicrobial activity against Candida albicans ATCC 90028; format: functional, organism-based
KM12 = assay: Cytotoxicity against human KM12 cells; format: functional; procedure, shortened: as §4
PC-3 = assay: Cytotoxicity against human PC3 cells; format: functional; procedure, shortened: as §4
Staphylococcus aureus = assay: Antimicrobial activity against methicillin-resistant Staphylococcus aureus; format: functional, organism-based

CO/C=C(/C(=O)OC)c1ccccc1Oc1cc(Oc2ccccc2C#N)ncn1 [AZOXYSTROBIN]
inhibition at 0.3 µM (Fusarium solani [1]): 11.7% | inhibition at 0.3 µM (Fusarium proliferatum [2]): 0% | inhibition at 30 µM (Fusarium solani [3]): 51.7% | inhibition at 30 µM (Fusarium proliferatum [4]): 40.7% | inhibition at 3 µM (Fusarium solani [5]): 15% | inhibition at 3 µM (Fusarium proliferatum [6]): 21.7% | inhibition at 30 µM (Fusarium solani [7]): 62.7% | inhibition at 3 µM (Fusarium proliferatum [8]): 14.8% | inhibition at 0.3 µM (Fusarium proliferatum [9]): 0% | inhibition at 3 µM (Fusarium oxysporum [10]): 32.3% | Activity (Fusarium solani [11]): Active | inhibition at 0.3 µM (Fusarium solani [12]): 16.6% | Activity (Fusarium proliferatum [13]): Active | inhibition at 30 µM (Fusarium proliferatum [14]): 53% | inhibition at 30 µM (Fusarium oxysporum [15]): 77.2% | inhibition at 3 µM (Fusarium solani [16]): 25.3% | inhibition at 0.3 µM (Fusarium oxysporum [17]): 22.7% | Activity (Fusarium oxysporum [18]): Active | inhibition at 3 µM (Fusarium oxysporum [19]): 7.1% | inhibition at 30 µM (Fusarium oxysporum [20]): 32.9% | inhibition at 0.3 µM (Fusarium oxysporum [21]): 15.3%

C/C=C1\NC(=O)[C@H](Cc2ccccc2)NC(=O)[C@@H](C(C)C)NC(=O)[C@@H]([C@@H](C)CC)NC(=O)[C@H](NC(=O)[C@H](NC(=O)[C@H](CCCNC(=O)c2cc3ccc(N(CC)CC)cc3oc2=O)NC(=O)[C@H]2CCCN2C(=O)[C@@H](NC(=O)[C@H](NC(=O)[C@H](NC(=O)[C@@H](NC(=O)CCCC(C)C)C(C)C)[C@H](C)O)C(C)C)C(C)C)[C@@H](C)CC)[C@@H](C)OC(=O)[C@H](C(C)C)NC1=O
Activity (Fusarium solani [22]): inactive | Activity (Fusarium oxysporum [23]): inactive | Activity (Fusarium proliferatum [24]): inactive | Activity (Fusarium proliferatum [25]): inactive

C/C=C1\NC(=O)[C@H](Cc2ccccc2)NC(=O)[C@@H](C(C)C)NC(=O)[C@@H]([C@H](C)CC)NC(=O)[C@H](NC(=O)[C@H](NC(=O)[C@H](CCCN)NC(=O)[C@H]2CCCN2C(=O)[C@H](NC(=O)[C@@H](NC(=O)[C@@H](NC(=O)[C@H](NC(=O)CCCC(C)C)C(C)C)[C@@H](C)O)C(C)C)C(C)C)[C@H](C)CC)[C@H](C)OC(=O)[C@H](C(C)C)NC1=O [KAHALALIDE F]
inhibition at 0.3 µM (Fusarium solani [1]): 0% | inhibition at 0.3 µM (Fusarium proliferatum [2]): 0% | GI50 (Hs-578T): 162 nM | TGI (Hs-578T): 479 nM | GI50 (SK-OV-3): 191 nM | TGI (SK-OV-3): 355 nM | inhibition at 30 µM (Fusarium solani [3]): 99.9% | inhibition at 30 µM (Fusarium proliferatum [4]): 100% | inhibition at 3 µM (Fusarium solani [5]): 0% | Activity (Escherichia coli): inactive | GI50 (RPMI-8226): 1740 nM | TGI (RPMI-8226): 6.92 µM | inhibition at 3 µM (Fusarium proliferatum [6]): 0% | inhibition at 30 µM (Fusarium solani [7]): 98.9% | inhibition at 3 µM (Fusarium proliferatum [8]): 0% | GI50 (ACHN): 1660 nM | TGI (ACHN): 3.24 µM | inhibition at 0.3 µM (Fusarium proliferatum [9]): 0% | GI50 (NCI-H322M): 191 nM | TGI (NCI-H322M): 372 nM | inhibition at 3 µM (Fusarium oxysporum [10]): 0% | inhibition at 0.3 µM (Fusarium solani [12]): 0% | inhibition at 30 µM (Fusarium proliferatum [14]): 99.8% | GI50 (HCT-15): 269 nM | TGI (HCT-15): 741 nM | Activity (Fusarium solani [22]): Active | MIC [26]: > 16 µg/mL | GI50 (A549): 135 nM | TGI (A549): 302 nM | GI50 (UACC-257): 1020 nM | TGI (UACC-257): 2820 nM | inhibition at 30 µM (Fusarium oxysporum [15]): 100% | GI50 (HT-29): 162 nM | TGI (HT-29): 316 nM | pIC50 (Cryptococcus neoformans): 5.82 | MFC (Cryptococcus neoformans): 5 µM (≈ 7.39 µg/mL) | MIC (Cryptococcus neoformans): 5 µM (≈ 7.39 µg/mL) | inhibition at 3 µM (Fusarium solani [16]): 9.9% | Activity (Fusarium oxysporum [23]): Active | inhibition at 0.3 µM (Fusarium oxysporum [17]): 0% | GI50 (SNB-75): 224 nM | TGI (SNB-75): 1900 nM | GI50 (HCC 2998): 288 nM | TGI (HCC 2998): 616 nM | Activity (Fusarium proliferatum [24]): Active | inhibition at 16 µg/mL [27]: 67% | IC50 (Leishmania donovani): 17 µg/mL (≈ 11.5 µM) | IC90 (Leishmania donovani): 34 µg/mL (≈ 23 µM) | Activity (Fusarium proliferatum [25]): Active | pIC50 (Aspergillus fumigatus): 5.49 | MFC (Aspergillus fumigatus): 20 µM (≈ 29.6 µg/mL) | MIC (Aspergillus fumigatus): 10 µM (≈ 14.8 µg/mL) | pIC50 [28]: < 4.70 | MBC [28]: > 20 µM | MIC [28]: > 20 µM | inhibition at 3 µM (Fusarium oxysporum [19]): 0% | inhibition at 30 µM (Fusarium oxysporum [20]): 99.6% | pIC50 (Candida albicans): 5.52 | MFC (Candida albicans): 20 µM (≈ 29.6 µg/mL) | MIC (Candida albicans): 10 µM (≈ 14.8 µg/mL) | GI50 (KM12): 182 nM | TGI (KM12): 363 nM | GI50 (PC-3): 170 nM | TGI (PC-3): 324 nM | Activity (Staphylococcus aureus): inactive | inhibition at 0.3 µM (Fusarium oxysporum [21]): 0%
